Assay [1] can be described thus: Percent efficacy relative to 5-HT. It counts as functional. The procedure, abridged:
(§1)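 Agonist-induced [35S]GTPγS binding was measured in CHO cells stably transfected with human 5-HT1D receptors. The output was EC50 together with intrinsic efficacy, expressed as percent of the maximal 5-HT response.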

Assay [2] addresses 5-hydroxytryptamine receptor 1B (Homo sapiens, UniProt P28222). The assay can be described thus: Binding affinity to human cloned 5-hydroxytryptamine 1B receptor in CHO cells by [3H]5-HT binding displacement. It counts as cell-based.
In assay [3] the target is Serotonin 1 receptors; 5-HT1B & 5-HT1D (Homo sapiens) (UniProt P28222+P28221). The assay can be described thus: Binding selectivity for 5-HT 1D/1B receptors. The assay is classed as protein assay.
The target in assay [4] is T1, 5-hydroxytryptamine receptor 1D (Homo sapiens, UniProt P28221). The assay can be described thus: Binding affinity by displacement to human cloned 5-hydroxytryptamine 1D receptor in CHO cells by [3H]5-HT displacement. The assay is classed as cell-based. Put shortly: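 Cloned human 5-HT1D receptors were stably expressed in CHO cells. Compounds displaced [3H]-5-HT, used at the receptor's KD, and IC50 was read from the displacement. Values are the mean of two independent determinations, each run in triplicate.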
T1 sequence (P28221 whole entry): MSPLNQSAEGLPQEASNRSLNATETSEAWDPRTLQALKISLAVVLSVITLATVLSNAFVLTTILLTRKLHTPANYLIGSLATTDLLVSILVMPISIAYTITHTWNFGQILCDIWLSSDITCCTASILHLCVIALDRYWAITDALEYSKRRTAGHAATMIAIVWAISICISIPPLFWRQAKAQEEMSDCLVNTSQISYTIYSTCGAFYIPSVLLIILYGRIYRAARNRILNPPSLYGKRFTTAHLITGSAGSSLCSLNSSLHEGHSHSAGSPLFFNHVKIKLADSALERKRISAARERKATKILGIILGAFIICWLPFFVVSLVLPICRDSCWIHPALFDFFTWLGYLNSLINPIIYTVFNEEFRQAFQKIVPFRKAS

In assay [5] the target is T1, 5-hydroxytryptamine receptor 1D. The assay can be described thus: Measurement of agonist induced [35S]GTP-gamma-S, binding in CHO cells stably transfected with 5-hydroxytryptamine 1D receptor. The assay is classed as functional, cell-based. The procedure, abridged: as §1
In general terms: GTPγS resists hydrolysis and so accumulates on activated G proteins.

A short description of assay [6]: efficacy relative to 5-HT. The assay is classed as functional. Put shortly:
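Agonist-induced [35S]GTPγS binding in CHO cells stably transfected with human 5-HT1D receptors. Intrinsic efficacy is expressed as percent of the maximal 5-HT response.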

pEC50, pIC50: −log10 of the molar value.

5-hydroxytryptamine receptor 1B, sequence (P28222 whole entry): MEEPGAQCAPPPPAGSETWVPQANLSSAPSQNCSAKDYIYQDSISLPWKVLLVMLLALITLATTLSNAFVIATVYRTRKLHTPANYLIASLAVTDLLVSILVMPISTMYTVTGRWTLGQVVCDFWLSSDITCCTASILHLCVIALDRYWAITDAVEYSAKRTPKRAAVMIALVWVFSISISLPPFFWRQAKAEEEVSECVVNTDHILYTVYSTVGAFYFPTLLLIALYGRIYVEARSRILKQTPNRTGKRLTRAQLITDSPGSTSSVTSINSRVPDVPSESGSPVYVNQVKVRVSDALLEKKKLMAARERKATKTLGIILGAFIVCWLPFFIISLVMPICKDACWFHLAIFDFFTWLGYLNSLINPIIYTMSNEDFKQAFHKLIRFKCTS

In the case of `c1cc2[nH]cc(CCN3CCCC3)c2cc1-n1cnnc1`, the Efficacy in assay [1] amounted to 120%. The pIC50 (usually the negative decadic logarithm of the IC50, by convention in mol/L) is 7.52 in assay [2] and 8.47 in assay [4]. Further, the Selectivity ratio in assay [3] was found to be 9. In assay [5], the pEC50 (usually −log10 of the EC50, conventionally taken in molar units) was 8.59.
As to `CNS(=O)(=O)Cc1ccc2[nH]cc(CCN(C)C)c2c1`, in assay [6], the Efficacy worked out at 100%.
For `CN(Cc1ccccc1)[C@@H]1CCN(CCc2c[nH]c3ccc(-n4cnnc4)cc23)C1`, the results for the pIC50 in assay [2] and in assay [4] were 6.68 and 7.42, respectively. Moreover, the Selectivity ratio in assay [3] was 5.5.
`c1ccc(CO[C@@H]2CCN(CCc3c[nH]c4ccc(-n5cnnc5)cc34)C2)cc1` (stereo in doubt; 4c) [listing 1 of 2 here]: the pIC50 in assay [2] was 6.55; in assay [4] it was 7.64. This molecule also gave a pEC50 in assay [5] of 7.48.
On to `c1ccc(CNCC2CCN(CCc3c[nH]c4ccc(-n5cnnc5)cc34)C2)cc1` (single isomer, unassigned), for which the Efficacy in assay [1] was found to be 102%. The pIC50 in assay [2] was 7.30; in assay [4] it was 8.80. In assay [3], the Selectivity ratio was 31. Further, the pEC50 in assay [5] is 8.39.
Turning to `CN(Cc1ccccc1)C1CCN(CCCc2c[nH]c3ccc(-n4cnnc4)cc23)CC1`, the Efficacy in assay [1] is 94%. For the same molecule, the pIC50 was 6.84 in assay [2] and 8.66 in assay [4]. In assay [3], the Selectivity ratio came to 66. In addition, in assay [5], the pEC50 is 8.80.
On the same counts, the results for `c1ccc(CNC2CCN(CCCc3c[nH]c4ccc(-n5cnnc5)cc34)CC2)cc1` are 76%, 6.90, 8.32, 26 and 8.10.
Regarding `c1ccc(CO[C@@H]2CCN(CCc3c[nH]c4ccc(-n5cnnc5)cc34)C2)cc1` (stereo in doubt; 4c) [listing 2 of 2 here], the Efficacy in assay [1] stood at 84%. Further, in assay [3], the Selectivity ratio was found to be 12.
Regarding `c1ccc(CO[C@@H]2CCN(CCc3c[nH]c4ccc(-n5cnnc5)cc34)C2)cc1` (stereo in doubt; 4b) [listing 1 of 2 here], the results for the negative logarithm of the IC50 (pIC50) in assay [2] and in assay [4] were 6.84 and 8.20, respectively. Moreover, the negative logarithm of the EC50 (pEC50) in assay [5] is 7.82.
Take `CN(C)CCc1c[nH]c2ccc(-n3cnnc3)cc12`: in assay [1], the Efficacy was determined as 117%. In addition, the pIC50 in assay [2] is 8.85; in assay [4], 9.52. The Selectivity ratio in assay [3] came out at 4.7. The negative logarithm of the EC50 (pEC50) in assay [5] is 9.35.
On the same counts, the results for `OC[C@H](NC1CCN(CCCc2c[nH]c3ccc(-n4cnnc4)cc23)CC1)c1ccccc1` are 95%, 6.94, 8.89, 88 and 8.74.
`CN(Cc1ccccc1)CC1CCN(CCCc2c[nH]c3ccc(-n4cnnc4)cc23)CC1`: the Efficacy in assay [1] turned out to be 93%. For the same molecule, the pIC50 in assay [2] was 7.55; in assay [4], 9.02. Also, the Selectivity ratio in assay [3] was 29. This molecule had a pEC50 in assay [5] of 9.05.
`c1ccc(COC[C@@H]2CCN(CCc3c[nH]c4ccc(-n5cnnc5)cc34)C2)cc1`: the Efficacy in assay [1] came out at 68%. The pIC50 in assay [2] was 7.06; in assay [4], 8.64. The Selectivity ratio in assay [3] stood at 38. The pEC50 in assay [5] was 8.68.
In the case of `c1cc2[nH]cc(CCCN3CCCCC3)c2cc1-n1cnnc1`, the pIC50 in assay [2] was 7.82; in assay [4], 7.62. Moreover, the Selectivity ratio in assay [3] was 0.6.
Consider `O=C(c1ccc(F)cc1)C1CCN(CCn2c(=O)[nH]c3ccccc3c2=O)CC1` [KETANSERIN], for which the negative logarithm of the IC50 (pIC50) was 5.19 in assay [2] and 6.59 in assay [4]. Further, the Selectivity ratio in assay [3] turned out to be 25.
For `CN(C)CCc1c[nH]c2ccc(Cn3cncn3)cc12`, in assay [1], the Efficacy stood at 90%.
As to `c1cc2[nH]cc(CCN3CCCCC3)c2cc1-n1cnnc1`, the pIC50 was 6.25 in assay [2] and 6.70 in assay [4]. In addition, the Selectivity ratio in assay [3] came to 3.
In assay [1], `c1ccc(CNC[C@@H]2CCN(CCc3c[nH]c4ccc(-n5cnnc5)cc34)C2)cc1` returned an Efficacy of 100%. Further, the figures for the pIC50 in assay [2] and in assay [4] were 7.33 and 9.30, respectively. For the same molecule, in assay [3], the Selectivity ratio turned out to be 94. In assay [5], the pEC50 is 9.03.
In assay [1], `c1ccc(CO[C@@H]2CCN(CCc3c[nH]c4ccc(-n5cnnc5)cc34)C2)cc1` (stereo in doubt; 4b) [listing 2 of 2 here] showed an Efficacy of 81%. Also, the Selectivity ratio in assay [3] worked out at 23.
In turn, `C[C@@H](NC1CCN(CCCc2c[nH]c3ccc(-n4cnnc4)cc23)CC1)c1ccccc1` had an Efficacy in assay [1] of 96%. The negative-log IC50 (pIC50) is 7.46 in assay [2] and 9.46 in assay [4]. Moreover, the Selectivity ratio in assay [3] is 100. Also, the pEC50 in assay [5] is 8.82.
On the same counts, the results for `CN(Cc1ccccc1)C[C@@H]1CCN(CCc2c[nH]c3ccc(-n4cnnc4)cc23)C1` are 102%, 7.48, 9.15, 47 and 8.80.
On the same counts, the results for `OC[C@H](NC1CCN(CCCc2c[nH]c3ccc(-n4cnnc4)cc23)CC1)c1ccc(F)cc1` are 104%, 6.73, 9.05, 206 and 8.96.

The record behind these values is ChEMBL document CHEMBL1130379, “3-[2-(Pyrrolidin-1-yl)ethyl]indoles and 3-[3-(piperidin-1-yl)propyl]indoles: agonists for the h5-HT1D receptor with high selectivity over the h5-HT1B subtype” (J Med Chem, 1997).
